Screening results from PubChem.
This is a sample that favours compounds with a hit; in the whole collection about 4.7% have one here.
NR3A LBD binder = binders of NR3A ligand-binding domain, primary screen, biophysical, differential scanning fluorimetry, uHTS | NR3A LBD differential scanning fluorimetry, Tm shift; 0% = protein alone, 100% = glycine-bound protein | Tm shift relative to glycine control, % at 25 µM | hit rate 2.5% among 340,000;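 active = melting temperature shift of at least 10% of the positive control shift, at one fixed dose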
ADAM10 inh = human ADAM10 inhibitors, primary screen, biochemical, QFRET, HTS; Disintegrin and metalloproteinase domain-containing protein 10 (Homo sapiens), O14672; recombinant ADAM10, EDANS/DABCYL FRET peptide cleavage, 3 h; inhibition, % at 7 µM; hit rate 0.62% among 370,000; AID 720582, 2013;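 active = inhibition above a per-campaign cutoff equal to the mean of compounds falling between control-based bounds plus 3 SD, cut at about 20% in these data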;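 also: 0% = DMSO wells while the 100% control is not disclosed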
Target sequence (O14672 214-748 limits assumed): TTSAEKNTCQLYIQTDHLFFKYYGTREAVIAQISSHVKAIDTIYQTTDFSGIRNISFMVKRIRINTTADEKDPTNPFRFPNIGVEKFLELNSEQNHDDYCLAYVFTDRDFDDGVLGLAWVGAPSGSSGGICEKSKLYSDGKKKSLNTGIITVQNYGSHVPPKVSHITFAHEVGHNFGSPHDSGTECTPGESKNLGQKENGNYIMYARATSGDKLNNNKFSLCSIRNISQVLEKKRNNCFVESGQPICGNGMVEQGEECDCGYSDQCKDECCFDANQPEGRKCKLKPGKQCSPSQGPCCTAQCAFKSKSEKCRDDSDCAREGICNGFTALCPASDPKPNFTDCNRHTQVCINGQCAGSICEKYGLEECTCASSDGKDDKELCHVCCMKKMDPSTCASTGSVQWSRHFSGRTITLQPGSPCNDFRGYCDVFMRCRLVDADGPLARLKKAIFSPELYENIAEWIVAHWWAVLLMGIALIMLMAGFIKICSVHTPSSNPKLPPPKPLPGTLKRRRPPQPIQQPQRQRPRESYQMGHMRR
MPTP inh = mitochondrial permeability transition pore inhibitors, primary screen, biochemical, isolated mouse mitochondria, absorbance | Ca2+ swelling absorbance, 30 min | inhibition, % at 10 µM | hit rate 1.4% among 360,000;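 active = inhibition of 50% or more, scaled per plate between neutral and stimulator controls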;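 also: 0% = DMSO wells given calcium and 100% = 1 mM EGTA wells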
ADAM17 inh = ADAM17 inhibitors, primary screen, biochemical, QFRET | Disintegrin and metalloproteinase domain-containing protein 17 (Homo sapiens), P78536 | recombinant ADAM17, EDANS/DABCYL FRET peptide cleavage | inhibition, % at 6.95 µM | hit rate 0.83% among 370,000 | AID 720648, 2013;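 active = inhibition above the mean of compounds lying between control limits plus 3 SD, set per campaign, cut at about 8.5% in these data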;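 also: 0% = DMSO-only wells as the low control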
SKN-1 inh = suppressors of acrylamide-induced Pgst-4::GFP reporter in worms, primary screen, SKN-1 inhibitor project, whole organism, uHTS, GFP/RFP fluorescence ratio, strain VP596; C. elegans VP596 Pgst-4::GFP/RFP ratio, 24 h; inhibition, % at 21.8 µM; hit rate 0.49% among 360,000;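 active = interference check ratio from 0.5 to 1.5 plus GFP to RFP signal ratio inhibition reaching or exceeding a fixed threshold, cut at about 30% in these data, passing the limit was not always enough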
MT1-MMP act inh = blockers of MT1-MMP proenzyme processing, primary screen, HT1080 RFP-PRO-GFP cells, GFP/RFP fluorescence; GFP/RFP ratio fluorescence, overnight; percent of plate control window, DMSO zero; AID 651647, 2012; hit rate 0.061% among 360,000; GFP/RFP ratio change, % at 20 µM; Matrix metalloproteinase-14 (Homo sapiens), P50281;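 active = GFP/RFP ratio change of at least 30% with cell ATP level not reduced by more than half and red fluorescence within 50% of control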
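Assay system: HT1080 RFP-PRO-GFP cells | Dosing: 20 µM single dose, 1% DMSO | Incubation: Cells overnight before dosing, compound overnight, 37 °C, 5% CO2 | Evaluation: GFP/RFP fluorescence ratio | Control set: DMSO-only wells and HT1080 RFP-L50D-GFP cell wells as references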
Numbers without * were called inactive; nt = no result given.

SMILES	NR3A LBD binder	ADAM10 inh	MPTP inh	ADAM17 inh	SKN-1 inh	MT1-MMP act inh
CC(C)Sc1nc(-c2cccs2)nc2cc(Cl)ccc12	nt	-7	5	-3	1	2
Cc1cc(NC(=O)CCC(=O)N(Cc2ccccc2)C(C(=O)NC2CCCC2)c2ccco2)no1 (centres undefined)	0	-5	0	3	11	-3
CCCCN1C(=O)C(CC(=O)NCCCCc2ccccc2)CC(C(=O)N2CCCCCC2)=C1C (centres undefined)	nt	-4	1	-4	14	4
CC1(c2ccccc2Cl)NC(=O)N(CC(=O)Nc2ccc(N3CCOCC3)cc2)C1=O (centres undefined)	2	-15	-3	-5	8	-3
COc1ccccc1CCn1cnc(C)c1CC(C)C	nt	-8	0	-6	1	-8
C[C@H](CO)N1C[C@H](C)[C@@H](CN(C)Cc2ccc(Oc3ccccc3)cc2)Oc2c(NC(=O)C3CC3)cccc2C1=O	-12	22*	0	8	16	8
CC(=O)C1=C(C)OC(N)=C(C#N)C1c1ccco1 (centres undefined)	0	-8	-1	-8	37*	-15
COc1cccc(/C=N/Nc2c(Cl)cncc2Cl)c1O	35*	15	0	5	-5	-8
NS(=O)(=O)c1ccc(NCc2ccccc2OCc2ccccc2F)cc1	-16	13	5	7	12	-7
O=C(N/N=C/c1ccc(Cl)cc1Cl)c1ccc2nc[nH]c2c1	2	-2	1	-2	-4	3
CNC(=O)CCc1nc(-c2ccc(C(C)C)cc2)no1	nt	-4	nt	-3	nt	nt
CCc1cc2c(=O)c(-c3cnn(-c4ccccc4)c3)c(C)oc2cc1OCC(=O)Nc1cccc(C)c1	-18	-8	3	-2	-8	3
CC(=O)Nc1ccc(S(=O)(=O)Nc2nc3ccccc3s2)cc1	-8	-6	0	-4	-17	-3
COc1ccc(N2C(=O)c3ccccc3NC2c2ccc(OC)c(Cn3cc([N+](=O)[O-])cn3)c2)cc1 (centres undefined)	0	0	1	-3	-3	10
Cc1ccccc1NC(=O)CSc1nnc(CNC(=O)c2ccc3c(c2)OCO3)n1C	0	-1	-4	-6	13	1
COc1ccc(C(=O)Nc2ccc(S(=O)(=O)N3CCOCC3)cc2)cc1	27*	3	2	1	3	2
CCOc1ccc(C(=O)Nc2cccc(-c3nc4cccnc4o3)c2)cc1Cl	4	nt	1	nt	-10	nt
COc1ccccc1CCNC(=O)Cn1ccc2cc(S(=O)(=O)N3CCCC3)ccc21	2	-6	2	0	8	-1
Cc1ccc(/C=C/c2ccc3cccc(O)c3n2)s1	-6	-2	0	-3	35*	6
CN(C)c1ccc(/C=C/c2ccc3ccccc3n2)cc1	-24	nt	3	nt	58*	-57
Oc1ccc(/C=C/c2ccc3ccccc3n2)cc1	19*	-393	2	-146	25	-1
CC(=O)c1cc(Cl)ccc1OC(=O)c1ccco1	-1	3	2	-7	4	-1
O=S(=O)(NCCc1ccccc1)c1ccc(F)cc1Br	13*	5	1	1	1	2
COc1ccc(Nc2nc(C)c3ccccc3n2)cc1	38*	6	-4	0	-15	-2
Clc1cccc(-c2sc(Nc3ccccc3)n[n+]2-c2ccccc2)c1Cl	2	2	45	-2	6	-1
SMILES	NR3A LBD binder	ADAM10 inh	MPTP inh	ADAM17 inh	SKN-1 inh	MT1-MMP act inh
O=C(CNC(=O)c1ccco1)Nc1cccc(Cl)c1	0	8	0	1	21	0
Cc1ccn2c(=O)nc(SCC(=O)NC3CCCCC3)nc2c1	1	-10	-2	-2	3	2
O=C(/C=C/c1ccccc1Cl)N(Cc1cccs1)C1CCS(=O)(=O)C1 (centres undefined)	-2	-3	1	-4	17	0
CCCn1nc(CC(=O)O)c2ccccc2c1=O	0	-1	0	-5	-5	4
NC(=O)c1ccc(Cc2ncc(C(F)(F)F)cc2Cl)s1	8	2	0	-4	-8	1
O=[N+]([O-])c1ccc(Nc2ccccc2)c2nonc12	-5	9	6	0	35*	-35
O=c1ccn([C@@H]2O[C@H](CNCc3ccc(-c4cc(C(F)(F)F)ccc4Cl)o3)[C@@H](O)[C@H]2O)c(=O)[nH]1	17*	-11	1	-4	-3	3
CCOc1ccc(C(=O)N2CCN(Cc3ccccc3)CC2)cc1OCC	-2	-8	0	2	-4	nt
COc1ccc(S(=O)(=O)N(C)C[C@H]2Oc3ccc(NC(=O)Nc4ccc(C(F)(F)F)cc4)cc3C(=O)N([C@H](C)CO)C[C@@H]2C)cc1	22*	29*	1	12*	13	9
COc1ccc(C(=O)N2CCCC(Nc3ccc(C)c(C)c3)C2)c(OC)n1 (centres undefined)	32*	3	0	-1	-13	0
COc1ccc2nc(Nc3ccccc3OC)sc2c1	19*	6	-6	-4	13	-2
C/C(=N\NC(=O)C1(C)CC1(Br)Br)c1cccc(NC(=O)c2ccc(C)o2)c1 (centres undefined)	11*	1	0	-1	16	1
COc1ccc2ccccc2c1/C=N/NC(=O)c1nnn(-c2nonc2N)c1C(C)C	13*	11	3	0	17	10
COc1ccc(OC)c(/C=N/n2c(-c3n[nH]c4c3CCC4)n[nH]c2=S)c1	14*	0	1	-4	8	2
O=C(Nc1ccc(NC(=O)c2cccs2)cc1)c1ccc(Br)o1	24*	-7	2	-3	7	0
O=Nc1c(-c2ccccc2)n(O)[n+]([O-])c1-c1ccccc1	nt	-5	4	1	-2	0
Cc1ccc(S(=O)(=O)N2CCCCC2)cc1NC(=O)COC(=O)C1CC2C=CC1C2 (centres undefined)	10*	-7	2	-3	4	3
Cc1ccc(NC(=O)Nc2nc3ccccc3s2)cc1NC(=O)Nc1nc2ccccc2s1	28*	5	0	2	30	-3
CS(=O)(=O)N1N=C(c2cccs2)CC1c1ccccc1O (centres undefined)	-1	0	-2	-7	41*	-9
CN(C)CCCC(C)(O)C(Cc1ccccc1)c1ccccc1 (centres undefined)	14*	3	0	-1	6	-9
N#Cc1ccc(NC(=O)CNc2cc(S(=O)(=O)N3CCOCC3)ccc2NCC2CCCO2)cc1 (centres undefined)	-1	1	-1	-4	-3	5
CCOc1ccc2nc(NC(=O)c3cccnc3)sc2c1	-10	-37	-1	-11	6	0
